Test results from paper PMC7983942 (Clinical Pharmacology and Therapeutics, 2020).

Target: T1, OCT1 (Homo sapiens, UniProt O15245)
T1 sequence (O15245 1-554): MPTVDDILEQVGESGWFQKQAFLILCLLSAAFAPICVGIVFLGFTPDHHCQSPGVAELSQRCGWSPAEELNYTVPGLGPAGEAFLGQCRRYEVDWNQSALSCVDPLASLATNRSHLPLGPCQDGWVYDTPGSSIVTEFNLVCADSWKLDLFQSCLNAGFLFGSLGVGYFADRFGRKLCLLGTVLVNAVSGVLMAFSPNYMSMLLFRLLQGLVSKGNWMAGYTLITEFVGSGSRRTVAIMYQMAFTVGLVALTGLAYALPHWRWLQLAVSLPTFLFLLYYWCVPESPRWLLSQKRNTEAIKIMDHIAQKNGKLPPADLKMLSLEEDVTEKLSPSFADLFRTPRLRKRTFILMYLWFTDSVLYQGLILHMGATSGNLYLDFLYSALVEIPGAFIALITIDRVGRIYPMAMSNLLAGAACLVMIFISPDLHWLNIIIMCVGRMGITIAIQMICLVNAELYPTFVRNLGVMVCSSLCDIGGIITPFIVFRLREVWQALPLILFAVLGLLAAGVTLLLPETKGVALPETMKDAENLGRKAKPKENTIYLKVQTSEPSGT
Experiment: Uptake into transporter-transfected vs wild-type HEK293 cells
Assay type: in vitro ADME
Settings: metformin 20 µM, two to four minutes
Procedure, shortened: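 Transfected HEK293 lines were OAT2 and OCT1, each run against wild-type cells, seeded on poly-D-lysine plates. Culture was 48 h at 37°C in DMEM with 10% FBS plus 1% gentamycin, 1% sodium pyruvate and 50 µg/mL hygromycin B. Probes were cyclic GMP 0.5 µM (OAT2) and metformin 20 µM (OCT1), over 2–4 min; test compound was 1 µM for 2 min. After four ice-cold washes and methanol lysis, the uptake ratio versus wild-type and the ratio of ratios were derived; n=3 in one experiment.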

Structure (SMILES): CN(C)C(=N)N=C(N)N [metformin]
- Uptake ratio (vs. wild‐type HEK293 cells), probe: 15.4 ± 1.06
